LEDGF integ inh – blockers of LEDGF/p75-dependent integrase strand transfer – biochemical, TR-FRET, high throughput, primary screen. AID 743269, 2014. hit rate 0.64% among 370,000. TR-FRET IN-LEDGF/p75 DNA integration, Eu/Cy5. HIV-1 integrase (with human LEDGF/p75). inhibition, % at 3.7 µM;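 active = inhibition above the screen-wide mean plus 3 SD, cut at about 13% in these data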;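 note: signal is the Cy5 over europium emission ratio at 671 and 618 nm; 0% = plate median of compound wells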
UHRF1 MBD2 ctr – UHRF1 methylated DNA binding inhibitors, primary screen, counter-screen for MBD2 inhibitor project, biochemical, TR-FRET, human UHRF1, single concentration; UHRF1 binding to methylated oligo; inhibition, % at 4.4 µM; AID 687016, 2013; E3 ubiquitin-protein ligase UHRF1 (Homo sapiens), Q96T88; hit rate 0.75% among 370,000; in the data active = inhibition above about 21%;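 note: UHRF1 SRA domain binding a hemimethylated CpG hairpin DNA probe; 0% = median of test compound wells and 100% = reference inhibitor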
NSD2 inh – NSD2 histone methyltransferase inhibitors, primary screen, biochemical, AlphaScreen, single concentration, set 2 | hit rate 0.54% among 310,000 | NSD2 peptide methylation, 120 min | AID 743445, 2014 | inhibition, % at 12.5 µM; in the data active = inhibition above about 50%
TDP2 absorb – human TDP2 enzyme inhibitors, primary screen, biochemical, epi absorbance, recombinant enzyme. hit rate 0.34% among 370,000. inhibition, % at 12.8 µM. T5PNP hydrolysis, p-nitrophenol absorbance 415 nm;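 active = inhibition above the mean of all tested compounds plus 3 SD, set per campaign, cut at about 25% in these data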;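 note: 0% = DMSO with enzyme and 100% = buffer with substrate but no TDP2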
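System – recombinant human TDP2 · Amount – 120 nM TDP2 per well · Buffer or medium – Mg2+-containing Tris-HCl buffer, pH 7.5 · Reagent – T5PNP substrate, 5 mM · Dosing – 12.8 µM single point, 1% DMSO · Incubation – 2 h at 37 °C · Measured by – epi absorbance · Read-out basis – percent inhibition · Benchmarks – high control without enzyme, low control DMSO plus TDP2 · Repeats – singlicate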
CASP6 VEID inh – human caspase-6 inhibitors, primary screen, biochemical, VEID-R110 fluorescence, single point, set 2. hit rate 0.53% among 350,000. inhibition, % at 12.5 µM. purified caspase-6, Z-VEID-R110 cleavage fluorescence. P55212;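 active = mean inhibition across replicates at least about 35%, with every replicate also reaching that limit, limit read from the data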;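 note: 0% = median of neutral control wells and 100% = no fluorescence left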
Target sequence (P55212 24-179 limits assumed): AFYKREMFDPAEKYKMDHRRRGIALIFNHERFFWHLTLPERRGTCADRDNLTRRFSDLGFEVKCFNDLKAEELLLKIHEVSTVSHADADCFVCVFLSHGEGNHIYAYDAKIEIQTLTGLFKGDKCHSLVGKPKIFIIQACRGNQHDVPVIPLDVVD
Target sequence (P55212 194-293 limits assumed): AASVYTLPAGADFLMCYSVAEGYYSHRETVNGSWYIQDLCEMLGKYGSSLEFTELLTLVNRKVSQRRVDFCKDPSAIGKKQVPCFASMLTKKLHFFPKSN
MBD2 DNA inh – inhibitors of MBD2 binding to methylated DNA, primary screen, biochemical, TR-FRET, DNA-binding domain, human; inhibition, % at 4.4 µM; AID 686964, 2013; MBD2 binding to methylated oligonucleotide; Methyl-CpG-binding domain protein 2 (Homo sapiens), Q9UBB5; hit rate 0.31% among 370,000; in the data active = inhibition above about 13%
Target sequence (Q9UBB5 whole entry, looked up, the tested form may be a part): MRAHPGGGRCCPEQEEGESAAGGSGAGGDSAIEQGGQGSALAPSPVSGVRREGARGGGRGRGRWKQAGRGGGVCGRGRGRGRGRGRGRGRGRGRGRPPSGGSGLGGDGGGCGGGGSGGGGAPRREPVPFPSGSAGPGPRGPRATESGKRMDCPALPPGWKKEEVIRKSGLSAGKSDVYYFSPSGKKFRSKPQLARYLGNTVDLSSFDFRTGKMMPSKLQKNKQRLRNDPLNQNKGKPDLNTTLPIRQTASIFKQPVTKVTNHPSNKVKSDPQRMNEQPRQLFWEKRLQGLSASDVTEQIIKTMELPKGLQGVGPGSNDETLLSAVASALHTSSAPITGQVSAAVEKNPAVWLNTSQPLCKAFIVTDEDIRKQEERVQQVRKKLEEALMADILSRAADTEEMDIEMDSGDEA
Active calls of the source: *. Compounds with a hit are over-represented: about 1.8% of the library has one in this group of screens.

How did Cc1noc(C)c1NC(=O)N(C)C[C@H]1Oc2ccc(NC(=O)Cc3ccccc3)cc2CC(=O)N([C@@H](C)CO)C[C@@H]1C do in these assays?
CASP6 VEID inh: -4

How did C[C@@H]1CN([C@H](C)CO)C(=O)c2cc(-c3ccccc3)cnc2O[C@@H]1CN(C)C(=O)Cc1ccccn1 do in these assays?
CASP6 VEID inh: -2

How did COc1ccc(NC(=O)N2CCCCN3[C@@H](CO)[C@@H](c4ccc(-c5ccccc5C)cc4)[C@@H]3C2)cc1 do in these assays?
CASP6 VEID inh: 0

What do the screens show for `CCc1sc(C(=O)NCCc2ccc(S(N)(=O)=O)cc2)cc1Br`?
LEDGF integ inh: 3; UHRF1 MBD2 ctr: 21*; NSD2 inh: 1; TDP2 absorb: -10; CASP6 VEID inh: -2; MBD2 DNA inh: 5

How did O=C(COC(=O)Cc1ccc(Cl)cc1)NCc1ccco1 do in these assays?
LEDGF integ inh: 11; UHRF1 MBD2 ctr: 13; NSD2 inh: 8; TDP2 absorb: 1; CASP6 VEID inh: 42*; MBD2 DNA inh: 6

Results for O=C(O)C[C@H]1CC[C@@H](NC(=O)c2ccccc2F)[C@H](CO)O1 ?
CASP6 VEID inh: 3

Results for O=C(O)C1C2C=CC(C2)C1C(=O)NCc1cccs1 (centres undefined) ?
LEDGF integ inh: -3; UHRF1 MBD2 ctr: 2; NSD2 inh: -1; TDP2 absorb: 2; CASP6 VEID inh: 45*; MBD2 DNA inh: -1

What do the screens show for `COC(=O)c1ccc2nc(-c3ccc(C)cc3)c(Cc3ccc(C)cc3)n2c1`?
LEDGF integ inh: 3; UHRF1 MBD2 ctr: 21*; TDP2 absorb: -4; CASP6 VEID inh: -1; MBD2 DNA inh: -1

Results for O=C(NCC1COc2ccccc2O1)c1ccc(F)c(S(=O)(=O)N2CCOCC2)c1 (centres undefined) ?
LEDGF integ inh: 1; UHRF1 MBD2 ctr: 1; NSD2 inh: -1; TDP2 absorb: 6; CASP6 VEID inh: 52*; MBD2 DNA inh: 1

What do the screens show for `CN(C[C@H]1[C@H](c2ccccc2)[C@@H](CO)N1CC1CC1)C(=O)c1ccc(F)cc1`?
CASP6 VEID inh: -3

What do the screens show for `O=C(C[C@@H]1CC[C@H](NS(=O)(=O)c2ccc(F)cc2)[C@@H](CO)O1)N1CCc2ccccc2C1`?
CASP6 VEID inh: -2

What do the screens show for `CC1CCN(S(=O)(=O)N2CCCC(C(=O)NCc3ccccc3Cl)C2)CC1` (centres undefined)?
LEDGF integ inh: 0; UHRF1 MBD2 ctr: 3; NSD2 inh: 5; TDP2 absorb: -4; CASP6 VEID inh: 5; MBD2 DNA inh: 3

How did COc1ccc(NC(=O)N(CCCN(C)C)Cc2cc3cc(OC)ccc3[nH]c2=O)cc1 do in these assays?
LEDGF integ inh: 1; UHRF1 MBD2 ctr: 4; NSD2 inh: 4; TDP2 absorb: -9; MBD2 DNA inh: -1

What do the screens show for `Cc1ccc(NC(=O)c2ccc([N+](=O)[O-])o2)cc1S(=O)(=O)N1CCOCC1`?
LEDGF integ inh: 5; UHRF1 MBD2 ctr: 0; NSD2 inh: 10; TDP2 absorb: -8; CASP6 VEID inh: 41*; MBD2 DNA inh: -1

How did Cc1cc(-n2nnc3ccccc32)nc2ccccc12 do in these assays?
LEDGF integ inh: 0; UHRF1 MBD2 ctr: -2; NSD2 inh: 36; TDP2 absorb: 5; CASP6 VEID inh: 55*; MBD2 DNA inh: 4

Results for O=C1[C@H](c2ccccc2)[C@@H](c2ccccc2)N1c1ccncc1 ?
LEDGF integ inh: -1; UHRF1 MBD2 ctr: 22*; TDP2 absorb: 1; CASP6 VEID inh: 2; MBD2 DNA inh: 9

How did C/C(=N/NS(=O)(=O)c1ccc(Cl)cc1)c1cccc(NC(=O)c2ccncc2)c1 do in these assays?
LEDGF integ inh: 1; UHRF1 MBD2 ctr: 0; NSD2 inh: 0; TDP2 absorb: 7; CASP6 VEID inh: 92*; MBD2 DNA inh: -2

How did O=C(O)C1CC(c2ccc(F)cc2)=NO1 (centres undefined) do in these assays?
LEDGF integ inh: 4; UHRF1 MBD2 ctr: 27*; NSD2 inh: -1; TDP2 absorb: 4; MBD2 DNA inh: 5

What do the screens show for `Cc1onc(-c2c(F)cccc2Cl)c1C(=O)N1CCN(c2ncccn2)CC1`?
LEDGF integ inh: 2; UHRF1 MBD2 ctr: 3; NSD2 inh: -4; TDP2 absorb: 2; CASP6 VEID inh: 0; MBD2 DNA inh: 2

How did CO[C@H]1CN(C)C(=O)c2cc(NC(=O)Nc3cc(F)ccc3F)ccc2OC[C@H](C)N(C(=O)c2cnccn2)C[C@@H]1C do in these assays?
CASP6 VEID inh: 1

What do the screens show for `Cn1cnnc1SCC(=O)N1N=C2/C(=C/c3ccco3)CCCC2C1c1ccco1` (centres undefined)?
LEDGF integ inh: 0; UHRF1 MBD2 ctr: -5; NSD2 inh: 4; TDP2 absorb: -5; MBD2 DNA inh: -5

What do the screens show for `CCCCCCN=C1CC(C)(C)CC(=O)/C1=C(/O)CCC`?
LEDGF integ inh: 6; UHRF1 MBD2 ctr: 23*; NSD2 inh: -7; TDP2 absorb: -18; CASP6 VEID inh: -10; MBD2 DNA inh: 2

Results for CCCN=C(C)C1=C(O)c2ccccc2C1=O ?
LEDGF integ inh: 0; UHRF1 MBD2 ctr: -2; NSD2 inh: 15; TDP2 absorb: 2; CASP6 VEID inh: 1; MBD2 DNA inh: -3

What do the screens show for `CN(C)CCNc1ncnc2c1sc1nc(N3CCCC3)c3c(c12)CC(C)(C)OC3`?
LEDGF integ inh: -3; UHRF1 MBD2 ctr: 23*; NSD2 inh: 13; TDP2 absorb: -4; CASP6 VEID inh: -5; MBD2 DNA inh: 9

What do the screens show for `CO[C@@H]1CN(C)C(=O)c2ccc(NC(=O)C3CC3)cc2OC[C@@H](C)N(C(=O)Cc2ccccn2)C[C@H]1C`?
CASP6 VEID inh: 39*

What do the screens show for `CCCNC(=O)C[C@H]1CC[C@@H]2[C@H](COc3ccc(NS(=O)(=O)c4ccccc4C)cc3C(=O)N2C)O1`?
CASP6 VEID inh: -2

How did COC(=O)c1ccc2nc(-c3ccco3)c(Cc3ccccc3OC)n2c1 do in these assays?
LEDGF integ inh: 9; UHRF1 MBD2 ctr: 26*; TDP2 absorb: 4; CASP6 VEID inh: 3; MBD2 DNA inh: 16*

Results for Cc1ccc(NC(=O)CCS(=O)(=O)c2cc3[nH]c(=O)c(=O)[nH]c3cc2C)cc1 ?
LEDGF integ inh: 0; UHRF1 MBD2 ctr: 0; NSD2 inh: 5; TDP2 absorb: 10; CASP6 VEID inh: 37*; MBD2 DNA inh: -6

Screening results as filed in PubChem BioAssay.
